# Data taken from ChEMBL document CHEMBL1133419, “Design, synthesis and biological evaluation of 3-amino-3-phenylpropionamide derivatives as novel mu opioid receptor ligands” (Bioorg Med Chem Lett, 2000).
# How the values were obtained:
# Mu-type opioid receptor = Mu-type opioid receptor (Rattus norvegicus, UniProt P33535); assay: Inhibition of [3H]DAMGO binding to rat Opioid receptor mu 1
# In short: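 Rat brain crude membranes (homogenized in 50 mM Tris HCl pH 7.4, kept on ice) incubated with 1.5 nM [3H]DAMGO for 90 min at 22 °C. Nonspecific binding defined with naltrexone. Terminated by rapid filtration, bound radioactivity counted by scintillation. Mean of at least three independent assays.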
# [1] = target: Delta-type opioid receptor (Homo sapiens, UniProt P41143); assay: Inhibition of [3H]naltrindole binding to human Opioid receptor delta 1 in CHO cells; format: cell-based
# Delta-type opioid receptor, sequence (P41143 whole entry): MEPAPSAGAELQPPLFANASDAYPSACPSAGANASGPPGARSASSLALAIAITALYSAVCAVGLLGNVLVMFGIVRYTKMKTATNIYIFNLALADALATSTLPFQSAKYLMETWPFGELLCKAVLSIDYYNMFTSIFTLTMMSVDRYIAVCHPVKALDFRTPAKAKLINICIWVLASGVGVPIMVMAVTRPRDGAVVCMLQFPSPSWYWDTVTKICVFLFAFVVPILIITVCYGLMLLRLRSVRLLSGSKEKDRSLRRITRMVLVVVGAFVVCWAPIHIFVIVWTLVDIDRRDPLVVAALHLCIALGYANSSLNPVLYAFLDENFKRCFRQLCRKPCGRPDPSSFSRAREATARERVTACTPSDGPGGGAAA
# In short: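 Membranes from CHO cells expressing human delta opioid receptor (homogenized in 50 mM Tris HCl pH 7.4, 1 mM EGTA; stored frozen at 0.8 mg/mL) incubated with 0.5 nM [3H]naltrindole, 90 min at 37 °C. Nonspecific binding defined with unlabelled naltrindole. Filtration, scintillation counting; mean of at least three independent assays.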
# [2] = target: Kappa-type opioid receptor (Homo sapiens, UniProt P41145); assay: biochemical; format: cell-based, HEK293
# Kappa-type opioid receptor, sequence (P41145 whole entry): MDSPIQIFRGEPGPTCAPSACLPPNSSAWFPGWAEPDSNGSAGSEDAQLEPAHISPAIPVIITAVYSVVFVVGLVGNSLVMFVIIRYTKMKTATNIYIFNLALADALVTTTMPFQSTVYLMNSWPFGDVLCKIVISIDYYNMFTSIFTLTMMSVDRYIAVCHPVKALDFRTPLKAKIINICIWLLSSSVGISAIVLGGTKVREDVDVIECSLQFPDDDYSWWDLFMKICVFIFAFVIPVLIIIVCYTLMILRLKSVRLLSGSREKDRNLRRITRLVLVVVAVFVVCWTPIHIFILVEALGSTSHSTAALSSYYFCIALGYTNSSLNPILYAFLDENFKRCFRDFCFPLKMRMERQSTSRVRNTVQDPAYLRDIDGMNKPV
# Mu-type opioid receptor, sequence (P33535 whole entry): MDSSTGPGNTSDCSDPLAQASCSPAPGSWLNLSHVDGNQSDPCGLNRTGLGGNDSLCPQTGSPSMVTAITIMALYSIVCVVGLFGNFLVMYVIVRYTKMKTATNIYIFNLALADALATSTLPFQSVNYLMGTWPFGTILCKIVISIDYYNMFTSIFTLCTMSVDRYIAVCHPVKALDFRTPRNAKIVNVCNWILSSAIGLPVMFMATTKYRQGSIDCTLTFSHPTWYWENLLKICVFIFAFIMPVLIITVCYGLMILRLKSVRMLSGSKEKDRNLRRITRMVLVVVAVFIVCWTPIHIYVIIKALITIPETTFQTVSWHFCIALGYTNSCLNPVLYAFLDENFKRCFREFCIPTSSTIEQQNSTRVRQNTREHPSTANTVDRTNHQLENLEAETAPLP
smiles,measurement,setting,value
CNC(c1cccc(O)c1)C(C)(C)C(=O)NCCCc1ccccc1 (stereo not drawn),Ki,Mu-type opioid receptor,12 nM
same,Ki,[1],> 10000 nM
same,Ki,[2],3.6 nM
CNC(c1cccc(O)c1)C(C)(C)C(=O)NCc1ccccc1 (stereo not drawn),Ki,Mu-type opioid receptor,8.7 nM
same,Ki,[1],> 10000 nM
same,Ki,[2],5 nM
CNC(c1ccccc1)C(C)(C)C(=O)NCc1ccccc1 (stereo not drawn),Ki,Mu-type opioid receptor,95 nM
same,Ki,[1],> 10000 nM
same,Ki,[2],467 nM
CCCCN(C)C(c1cccc(O)c1)C(C)(C)C(=O)NCCc1ccccc1 (stereo not drawn),Ki,Mu-type opioid receptor,26 nM
same,Ki,[1],> 10000 nM
same,Ki,[2],75 nM
CNC(c1cccc(O)c1)C(C)(C)C(=O)NCC1CCCCC1 (stereo not drawn),Ki,Mu-type opioid receptor,4.4 nM
same,Ki,[1],881 nM
same,Ki,[2],5.7 nM
CNC(c1cccc(O)c1)C(C)(C)C(=O)NCCc1ccccc1 (stereo not drawn),Ki,Mu-type opioid receptor,1.4 nM
same,Ki,[1],176 nM
same,Ki,[2],6.3 nM
CNC(c1cccc(O)c1)C(C)(C)C(=O)NCc1cccc2ccccc12 (stereo not drawn),Ki,Mu-type opioid receptor,1.4 nM
same,Ki,[1],163 nM
same,Ki,[2],1.3 nM
CNC(c1ccccc1)C(C)(C)C(=O)NCCc1ccccc1 (stereo not drawn),Ki,Mu-type opioid receptor,13 nM
same,Ki,[1],> 10000 nM
same,Ki,[2],49 nM
CN(CC1CC1)C(c1cccc(O)c1)C(C)(C)C(=O)NCCc1ccccc1 (stereo not drawn),Ki,Mu-type opioid receptor,28 nM
same,Ki,[1],710 nM
same,Ki,[2],2.9 nM
CNC(c1ccccc1)C(C)(C)C(=O)NCC1CCCCC1 (stereo not drawn),Ki,Mu-type opioid receptor,85 nM
same,Ki,[1],> 10000 nM
same,Ki,[2],1.2 nM
CNC(c1cccc(O)c1)C(C)(C)C(=O)NCC1CC1 (stereo not drawn),Ki,Mu-type opioid receptor,364 nM
same,Ki,[1],781 nM
same,Ki,[2],75 nM
